# Results pooled from the literature.
# Cell line: HepG2
# Read-out: cell growth or viability
SMILES,method,time,CC50 [µM]
CCCCN(c1ccc(C)cc1)c1ccc(NC(=O)CN(C)c2ccccc2N2CCCC2=O)cc1,ATP luminescence,48 h,> 40
Cc1ccc(Nc2ncnc3ccc(-c4cccc(N5CCOCC5)c4)cc23)cc1,MTT,48 h,19
CN(CC(=O)Nc1ccc(N(C)c2ccc(Cl)cc2)c(Cl)c1)c1ccccc1N1CCCC1=O,ATP luminescence,48 h,> 40
N=C(CC(O)c1ccnc2c1ccc1ccccc12)Nc1ccc(F)cc1 (centres unmarked),neutral red,,33.3
Clc1ccc(Nc2ncnc3ccc(-c4cccc(N5CCOCC5)c4)cc23)cc1Cl,MTT,48 h,> 40
O=C1c2ccccc2C(=O)c2c(NCCc3ccc(O)cc3)ccc(NCCc3ccc(O)cc3)c21,ATP luminescence,72 h,16.1
N=C(CC(O)c1nc2ccccc2c2ccccc12)Nc1ccc(F)cc1 (centres unmarked),neutral red,24 h,48.5
CCCCCCNc1nc(NC2CCN(C)CC2)c2cc(OC)c(OC)cc2n1,ATP luminescence,72 h,2.03
c1cc(-c2ccc3ncnc(Nc4ncco4)c3c2)nc(N2CCOCC2)n1,MTT,48 h,26
CC(C)N(c1ccc(NC(=O)CN(C)c2ccccc2N2CCCC2=O)cc1)c1ccc(Cl)c(F)c1,ATP luminescence,48 h,> 40
O=[N+]([O-])c1ccc(Nc2ncnc3ccc(-c4cccc(N5CCOCC5)c4)cc23)cc1C(F)(F)F,MTT,48 h,> 40
CC(C)N(c1ccc(Cl)c(F)c1)c1ccc(NC(=O)CN(C)c2ccccc2N2CCCC2=O)c(F)c1,ATP luminescence,48 h,> 40
C[n+]1cc2c3c(ccc2c2ccc4cc5c(cc4c21)OCO5)OCO3,ATP luminescence,72 h,9.44
N=C(CC(O)c1cc2cccnc2c2cccnc12)Nc1ccc(F)cc1 (centres unmarked),neutral red,24 h,265
O=C(CNc1ccccc1N1CCCC1=O)Nc1ccc(Oc2cccc(Cl)c2)cc1,ATP luminescence,48 h,> 40
CC(=O)[C@]1(O)Cc2c(O)c3c(c(O)c2[C@@H](O[C@H]2C[C@H](N)[C@H](O)[C@H](C)O2)C1)C(=O)c1ccccc1C3=O,ATP luminescence,72 h,0.14
Clc1ccc(Nc2ncnc3ccc(-c4cccc(N5CCOCC5)c4)cc23)cc1,MTT,48 h,18
